# Measurements: the array DNA melting data of Ke et al. (doi:10.1101/2024.01.08.574731)
# Assays:
# [1] = melting temperature; fluorescence melt of hairpins on a sequencing array, two-state fit, raised by 9.35 °C to match UV melts; conditions: sodium 0.088 M
# In short: (§1)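 Melting temperature and folding enthalpy were obtained by bootstrapped two-state fitting. Fits used Cy3 fluorescence of library hairpins with annealed Cy3 and quencher oligos on a sequenced MiSeq flow cell, imaged in 50 mM Na-HEPES pH 8.0, 25 mM NaCl in 2.5 °C steps up to 60 °C and normalised to pre-quench Cy3 and control constructs. Four replicates were combined by inverse-variance weighting, and fitted temperatures were raised by 9.35 °C to match UV melts.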
# [2] = folding enthalpy; higher = less favourable; fluorescence melt of hairpins on a sequencing array, two-state fit; conditions: sodium 0.088 M
# In short: as §1
sequence,measurement,setting,value
GTTGCTCGAAAGAGGAAC (((.(((....))).))),Tm,[1],53.9 °C
same,folding enthalpy,[2],-38.2 kcal/mol
GTTGCTGGAAACAGTGAC ((..(((....)))..)),Tm,[1],39.2 °C
same,folding enthalpy,[2],-28.4 kcal/mol
GTTGGACGAAAGTCGAAC (((.(((....))).))),Tm,[1],49.1 °C
same,folding enthalpy,[2],-16.8 kcal/mol
GTTGGAGGAAACTCCAAC (((((((....))))))),Tm,[1],60.8 °C
same,folding enthalpy,[2],-36 kcal/mol
GTTGGAGGAAACTTCGAC ((.(.((....)).).)),Tm,[1],34.2 °C
same,folding enthalpy,[2],-24.3 kcal/mol
GTTGGATCGAAAGATAAC (((..(((....)))))),Tm,[1],27.3 °C
same,folding enthalpy,[2],-6.79 kcal/mol
GTTGGCCGAAAGGCAAAC (((.(((....))).))),Tm,[1],56.8 °C
same,folding enthalpy,[2],-21.8 kcal/mol
GTTGGCGAAAGCCATAAC ((((((....)))..))),Tm,[1],35.7 °C
same,folding enthalpy,[2],-10.2 kcal/mol
GTTGGCGAAAGCCGAAC ((((((....))).))),Tm,[1],50.5 °C
same,folding enthalpy,[2],-13.8 kcal/mol
GTTGGCGAAAGCCTCAAC ((((((....)))..))),Tm,[1],29.9 °C
same,folding enthalpy,[2],-10.6 kcal/mol
GTTGGCGGAAACGCTAAC (((.(((....))).))),Tm,[1],53.1 °C
same,folding enthalpy,[2],-30.9 kcal/mol
GTTGGGAAACCAAC (((((....))))),Tm,[1],51.7 °C
same,folding enthalpy,[2],-27.9 kcal/mol
GTTGGGCCGAAAGGCAAC (((..(((....)))))),Tm,[1],45.4 °C
same,folding enthalpy,[2],-15.3 kcal/mol
GTTGGGGGAAACCCCAAC (((((((....))))))),Tm,[1],65.6 °C
same,folding enthalpy,[2],-45.9 kcal/mol
GTTGGGGGAAACCCTAAC (((.(((....))).))),Tm,[1],45.1 °C
same,folding enthalpy,[2],-26.6 kcal/mol
GTTGGGGGAAACCCTGAC ((..(((....)))..)),Tm,[1],35.6 °C
same,folding enthalpy,[2],-23.8 kcal/mol
GTTGGGGGAAACCTCGAC ((.(.((....)).).)),Tm,[1],34.7 °C
same,folding enthalpy,[2],-23.5 kcal/mol
GTTGGGGGAAACTCCAGC (.(((.(....).))).),Tm,[1],35.8 °C
same,folding enthalpy,[2],-23.5 kcal/mol
GTTGGTCGAAAGACAAAC (((.(((....))).))),Tm,[1],48.5 °C
same,folding enthalpy,[2],-26.5 kcal/mol
GTTGGTCGAAAGACTAAC (((.(((....))).))),Tm,[1],50.9 °C
same,folding enthalpy,[2],-25.9 kcal/mol
GTTGGTGAAAACCAAC ((((((....)))))),Tm,[1],58.5 °C
same,folding enthalpy,[2],-37 kcal/mol
GTTGGTGGAAACATCGAC ((.(.((....)).).)),Tm,[1],35.1 °C
same,folding enthalpy,[2],-21.1 kcal/mol
GTTGTAGGAAACCACAAC (((((.(....).))))),Tm,[1],39.9 °C
same,folding enthalpy,[2],-32.5 kcal/mol
GTTGTCCCGAAAGGGAAC (((..(((....)))))),Tm,[1],50.4 °C
same,folding enthalpy,[2],-20.7 kcal/mol
GTTGTCCGAAAGGATAAC (((.(((....))).))),Tm,[1],51.9 °C
same,folding enthalpy,[2],-44.9 kcal/mol
GTTGTCGAAAGACTAAAC ((((((....)))..))),Tm,[1],29.5 °C
same,folding enthalpy,[2],-13.6 kcal/mol
GTTGTCGAAAGACTTAAC ((((((....)))..))),Tm,[1],27.2 °C
same,folding enthalpy,[2],-10 kcal/mol
GTTGTCGGAAACGATAAC (((.(((....))).))),Tm,[1],47.8 °C
same,folding enthalpy,[2],-34.6 kcal/mol
GTTGTCGGAAACGGCAAC ((((.((....)).)))),Tm,[1],56.2 °C
same,folding enthalpy,[2],-37.7 kcal/mol
GTTGTGGGAAACCATAAC (((.(((....))).))),Tm,[1],43.5 °C
same,folding enthalpy,[2],-32.4 kcal/mol
GTTGTGGGAAACCATAGC (.(.(((....))).).),Tm,[1],27.6 °C
same,folding enthalpy,[2],-12.7 kcal/mol
GTTTAAGAAATTAAAC ((((((....)))))),Tm,[1],32.4 °C
same,folding enthalpy,[2],-16.8 kcal/mol
GTTTAAGCGAAAGCTAAC (((..(((....)))))),Tm,[1],32 °C
same,folding enthalpy,[2],-11.8 kcal/mol
GTTTAAGGAAACCTAAAC (((((.(....).))))),Tm,[1],24.8 °C
same,folding enthalpy,[2],-9.26 kcal/mol
GTTTACGCGAAAGCGAAC (((..(((....)))))),Tm,[1],31.8 °C
same,folding enthalpy,[2],-9.1 kcal/mol
GTTTACGGAAACGTGAAC (((.(((....))).))),Tm,[1],46 °C
same,folding enthalpy,[2],-27.7 kcal/mol
GTTTAGACGAAAGTCAAC (((..(((....)))))),Tm,[1],30.4 °C
same,folding enthalpy,[2],-9.97 kcal/mol
GTTTAGGGAAACCTAAAC (((((((....))))))),Tm,[1],52.7 °C
same,folding enthalpy,[2],-39.9 kcal/mol
